pIC50, pKi: −log10 of the molar value.
Assays:
[1] = target: Inosine-5'-monophosphate dehydrogenase 2 (Mus musculus, UniProt P24547); assay: Compound was tested for inhibitory activity against Inosine-5'-monophosphate dehydrogenase, the type of inhibition in not competitive
Summary of the method: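 Partially purified IMP dehydrogenase; kinetics run at 3 inhibitor concentrations against 6 levels of substrate NAD or IMP (0.25, 0.5, 1, 2, 4 and 6 × Km). Inhibition type judged from these kinetics.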

P388 [2] = assay: The cytotoxic concentration against P388 leukemia cell; format: functional; conditions: Mus musculus, read-out: ID50 (the source's name)
P388 [3] = assay: The influence (100 uM) on Guanine nucleotide pools of Natural P388 resistant cell lines measured as conc. of GDP; format: functional, Mus musculus
Summary of the method: (§1)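 Log-phase P388/S (parental) or P388/R cells (TR-resistant, selected to grow in 1 mM TR) exposed 18 h to the stated concentration. Cells then washed in cold saline, extracted with cold 10% TCA and neutralized with tri-n-octylamine/freon. GMP, GDP and GTP quantified by SAX HPLC: 0.03 M ammonium phosphate pH 3.5, then gradient to 0.6 M, pH 3.8. Values as nmol/10^6 cells.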

P388 [4] = assay: The influence (100 uM) on Guanine nucleotide pools of Natural P388 resistant cell lines measured as conc. of GMP; format: functional, Mus musculus; summary of the method: as §1
P388 [5] = assay: The influence (100 uM) on Guanine nucleotide pools of Natural P388 resistant cell lines measured as conc. of GTP; format: functional, Mus musculus; summary of the method: as §1
P388 [6] = assay: The influence (100 uM) on Guanine nucleotide pools of Natural P388 sensitive cell lines measured as conc. of GDP; format: functional, Mus musculus; summary of the method: as §1
P388 [7] = assay: The influence (100 uM) on Guanine nucleotide pools of Natural P388 sensitive cell lines measured as conc. of GMP; format: functional, Mus musculus; summary of the method: as §1
P388 [8] = assay: The influence (100 uM) on Guanine nucleotide pools of Natural P388 sensitive cell lines measured as conc. of GTP; format: functional, Mus musculus; summary of the method: as §1
P388 [9] = assay: The influence (50 uM) on Guanine nucleotide pools of Natural P388 resistant cell lines measured as conc. of GDP; format: functional, Mus musculus; summary of the method: as §1
P388 [10] = assay: The influence (50 uM) on Guanine nucleotide pools of Natural P388 resistant cell lines measured as conc. of GMP; format: functional, Mus musculus; summary of the method: as §1
P388 [11] = assay: The influence (50 uM) on Guanine nucleotide pools of Natural P388 resistant cell lines measured as conc. of GTP; format: functional, Mus musculus; summary of the method: as §1
P388 [12] = assay: The influence (50 uM) on Guanine nucleotide pools of Natural P388 sensitive cell lines measured as conc. of GDP; format: functional, Mus musculus; summary of the method: as §1
P388 [13] = assay: The influence (50 uM) on Guanine nucleotide pools of Natural P388 sensitive cell lines measured as conc. of GMP; format: functional, Mus musculus; summary of the method: as §1
P388 [14] = assay: The influence (50 uM) on Guanine nucleotide pools of Natural P388 sensitive cell lines measured as conc. of GTP; format: functional, Mus musculus; summary of the method: as §1
Mus musculus = species on record: Mus musculus; assay: Compound was tested for its degradation by TAD-phosphodiesterase; format: functional
Summary of the method: (§2)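 Dinucleotide incubated as substrate at 7.5 mM in 0.03 M Tris-MgCl2, pH 7.6, for 30 min with enzyme: line 1, partially purified TAD-phosphodiesterase from colon-38 carcinoma cells; line 2, snake venom phosphodiesterase. Degradation quantified by HPLC as AMP or TRMP formed, or parent dinucleotide lost, depending on substrate. Expressed relative to TAD hydrolysis set at 100%.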

snake = assay: Compound was tested for its degradation by venom phosphodiesterase; format: functional; summary of the method: as §2
P388 [15] = assay: The influence (2.5 uM) on Guanine nucleotide pools of Natural P388 sensitive cell lines measured as conc. of GMP; format: functional, Mus musculus; summary of the method: as §1
P388 [16] = assay: The influence (2.5 uM) on Guanine nucleotide pools of Natural P388 sensitive cell lines measured as conc. of GTP; format: functional, Mus musculus; summary of the method: as §1
P388 [17] = assay: The influence (5 uM) on Guanine nucleotide pools of Natural P388 sensitive cell lines measured as conc. of GDP; format: functional, Mus musculus; summary of the method: as §1
P388 [18] = assay: The influence (5 uM) on Guanine nucleotide pools of Natural P388 sensitive cell lines measured as conc. of GMP; format: functional, Mus musculus; summary of the method: as §1
P388 [19] = assay: The influence (5 uM) on Guanine nucleotide pools of Natural P388 sensitive cell lines measured as conc. of GTP; format: functional, Mus musculus; summary of the method: as §1
P388 [20] = assay: The influence (2.5 uM) on Guanine nucleotide pools of Natural P388 resistant cell lines measured as conc. of GDP; format: functional, Mus musculus; summary of the method: as §1
P388 [21] = assay: The influence (2.5 uM) on Guanine nucleotide pools of Natural P388 resistant cell lines measured as conc. of GMP; format: functional, Mus musculus; summary of the method: as §1
P388 [22] = assay: The influence (2.5 uM) on Guanine nucleotide pools of Natural P388 resistant cell lines measured as conc. of GTP; format: functional, Mus musculus; summary of the method: as §1
P388 [23] = assay: The influence (2.5 uM) on Guanine nucleotide pools of Natural P388 sensitive cell lines measured as conc. of GDP; format: functional, Mus musculus; summary of the method: as §1
P388 [24] = assay: The influence (5000 uM) on Guanine nucleotide pools of Natural P388 resistant cell lines measured as conc. of GDP; format: functional, Mus musculus; summary of the method: as §1
P388 [25] = assay: The influence (5000 uM) on Guanine nucleotide pools of Natural P388 resistant cell lines measured as conc. of GMP; format: functional, Mus musculus; summary of the method: as §1
P388 [26] = assay: The influence (5000 uM) on Guanine nucleotide pools of Natural P388 resistant cell lines measured as conc. of GTP; format: functional, Mus musculus; summary of the method: as §1

Sequence of Inosine-5'-monophosphate dehydrogenase 2 (P24547 whole entry): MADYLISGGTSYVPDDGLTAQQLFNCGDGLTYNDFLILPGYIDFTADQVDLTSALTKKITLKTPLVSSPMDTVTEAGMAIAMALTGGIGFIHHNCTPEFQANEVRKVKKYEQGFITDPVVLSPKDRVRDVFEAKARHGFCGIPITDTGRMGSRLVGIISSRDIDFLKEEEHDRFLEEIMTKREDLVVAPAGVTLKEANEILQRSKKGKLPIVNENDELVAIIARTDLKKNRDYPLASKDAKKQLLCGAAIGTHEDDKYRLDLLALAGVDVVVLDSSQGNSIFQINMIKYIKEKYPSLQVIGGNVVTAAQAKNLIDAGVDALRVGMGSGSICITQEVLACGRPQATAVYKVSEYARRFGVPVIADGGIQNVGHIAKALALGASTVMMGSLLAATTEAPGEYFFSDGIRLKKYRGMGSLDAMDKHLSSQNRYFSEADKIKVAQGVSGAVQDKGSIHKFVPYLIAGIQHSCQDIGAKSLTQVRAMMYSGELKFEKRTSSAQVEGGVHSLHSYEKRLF

NC(=O)c1csc([C@@H]2O[C@H](COP(=O)(O)CP(=O)(O)OC[C@@H]3O[C@H](n4cnc5c(N)ncnc54)[C@@H](O)[C@H]3O)[C@@H](O)[C@H]2O)n1
pKi [1]: 6.64
pIC50 (P388 [2]): 4.35
Control (P388 [3]): 34%
Control (P388 [4]): 3%
Control (P388 [5]): 8%
Control (P388 [6]): 19%
Control (P388 [7]): 6%
Control (P388 [8]): 39%
Control (P388 [9]): 24%
Control (P388 [10]): 3%
Control (P388 [11]): 5%
Control (P388 [12]): 24%
Control (P388 [13]): 14%
Control (P388 [14]): 24%
hydrolysis relative to TAD (Mus musculus): 0%
hydrolysis relative to TAD (snake): 0%

NC(=O)c1csc([C@H]2O[C@@H](COP(=O)(O)OP(=O)(O)OC[C@H]3O[C@@H](n4cnc5c(N)ncnc54)[C@H](O)[C@@H]3O)[C@H](O)[C@@H]2O)n1
pKi [1]: 6.62
pIC50 (P388 [2]): 5.68
hydrolysis relative to TAD (Mus musculus): 100%
hydrolysis relative to TAD (snake): 100%

NC(=O)c1csc([C@@H]2O[C@H](CCP(=O)(O)OP(=O)(O)OC[C@H]3O[C@@H](n4cnc5c(N)ncnc54)[C@H](O)[C@@H]3O)[C@@H](O)[C@H]2O)n1
pKi [1]: 5.71
pIC50 (P388 [2]): 4.00
hydrolysis relative to TAD (Mus musculus): 10.4%
hydrolysis relative to TAD (snake): 27.2%

NC(=O)c1csc([C@@H]2O[C@H](CO)[C@@H](O)[C@H]2O)n1 [TIAZOFURIN]
Control (P388 [15]): 12%
Control (P388 [16]): 51%
Control (P388 [17]): 36%
Control (P388 [18]): 8%
Control (P388 [19]): 34%
Control (P388 [20]): 88%
Control (P388 [21]): 98%
Control (P388 [22]): 111%
Control (P388 [23]): 41%
Control (P388 [24]): 74%
Control (P388 [25]): 0%
Control (P388 [26]): 52%

NC(=O)c1csc([C@@H]2O[C@H](COP(=O)(O)OP(=O)(O)CC[C@H]3O[C@@H](n4cnc5c(N)ncnc54)[C@H](O)[C@@H]3O)[C@@H](O)[C@H]2O)n1
pIC50 (P388 [2]): 5.55
hydrolysis relative to TAD (Mus musculus): 13%
hydrolysis relative to TAD (snake): 37.6%
